Reference: ChEMBL document CHEMBL1129487, “In vivo biodistribution, pharmacokinetic parameters, and brain uptake of 5-halo-y-methoxy(or ethoxy)-5,6-dihydro-3'-azido-3'-deoxythymidine diastereomers as potential prodrugs of 3'-azido-3'-deoxythymidine” (J Med Chem, 1996)

Legend:
[1] = Half-life for the compound after intravenous administration into BALB/c Mice in plasma samples.; format: ADME, organism-based; conditions: mouse
In short: (§1)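 Tail-vein injection in Balb/c mice at 144 µmol/kg, dissolved in 10% DMSO/water. Three mice per time point were killed by CO2, and blood was taken by cardiac puncture. With FIAU as internal standard, supernatant was Sep-Pak extracted. AZT was quantified by C18 HPLC (water:methanol 7:3, 265 nm; detection limit about 0.5 µg/mL). AUC covers 0 to last sample; t1/2 is from a one-compartment model.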

Mus musculus [2] = species: Mus musculus; test: Thymidine Influx Inhibition constant for the compound in fresh Murine Erythrocytes; format: functional
In short: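 Erythrocytes from B6D2F1 mice, 10% hematocrit in HEPES-buffered saline, were given [methyl-3H]-thymidine (0.1–1.0 mM, four levels) with or without test compound (0.1–2.5 mM, four levels). Zero-trans influx ran 3 s and was stopped with 10 µM NBMPR (final). Cells were perchloric acid extracted and counted, with the zero-time blank subtracted. Ki came from a Dixon plot (1/v vs i), in duplicate.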

Mus musculus [3] = test: Pharmacokinetic parameter AUC for the compound after intravenous administration into BALB/c Mice in plasma samples.; format: ADME, organism-based; design: concentration or dose not given beside the values; conditions: in vivo; in short: as §1
[4] = Partition coefficient for 1-octanol/water was evaluated; format: physicochemical
Mus musculus [5] = species: Mus musculus; test: Distribution of analyte (pmol/mg) in mouse brain regions after Jugular Vein Injection into cortex; format: ADME, organism-based; conditions: in vivo, iv
Mus musculus [6] = species: Mus musculus; test: Percentage of radioactivity in P1 subregion in mouse brain that contains nuclei and cell debris, after Jugular Vein Injection; format: ADME, organism-based; conditions: in vivo, iv
In short: (§2)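 Brains were pooled from five mice, with cerebella removed, in 0.32 M sucrose. Homogenate was centrifuged at 0-4 °C: P1 at 1000g 10 min, P2 at 10000g 30 min, P3 at 100000g 1 h, S3 supernatant. Protein was by Lowry. Pellets were Protosol-solubilized at 55 °C, then counted by combustion/scintillation.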

Mus musculus [7] = species: Mus musculus; test: Percentage of total protein recovered in P2 subregion in mouse brain that contains myelin fragments, synaptosomes (pinched-nerve endings), and mitochondria after Jugular Vein Injection; format: ADME, organism-based; conditions: in vivo, iv; in short: as §2
Mus musculus [8] = species: Mus musculus; test: Distribution of analyte (pmol/mg) in mouse brain regions after Jugular Vein Injection into striatum; format: ADME, organism-based; conditions: in vivo, iv
Mus musculus [9] = species: Mus musculus; test: Distribution of analyte (pmol/mg) in mouse brain regions after Jugular Vein Injection into pons and medulla; format: ADME, organism-based; conditions: in vivo, iv
Mus musculus [10] = species: Mus musculus; test: Quantity of anylate in P3 subregion in mouse brain that contains microsomal fraction after Jugular Vein Injection; format: functional, organism-based; in short: as §2
Mus musculus [11] = species: Mus musculus; test: Distribution of analyte (pmol/mg) in mouse brain regions after Jugular Vein Injection into cerebellum; format: ADME, organism-based; conditions: in vivo, iv
Mus musculus [12] = species: Mus musculus; test: Quantity of anylate in P1 subregion in mouse brain that contains nuclei and cell debris, after Jugular Vein Injection; format: functional; in short: as §2
Mus musculus [13] = species: Mus musculus; test: Percentage of total protein recovered in S3 which is the soluble fraction in mouse brain after Jugular Vein Injection; conditions: in vivo, iv
Mus musculus [14] = species: Mus musculus; test: Quantity of anylate in P2 subregion in mouse brain that contains myelin fragments, synaptosomes (pinched-nerve endings), and mitochondria after Jugular Vein Injection; format: functional, organism-based; in short: as §2
Mus musculus [15] = species: Mus musculus; test: Distribution of analyte (pmol/mg) in mouse brain regions after Jugular Vein Injection into hippocampus; format: ADME, organism-based; conditions: in vivo, iv
Mus musculus [16] = species: Mus musculus; test: Distribution of analyte (pmol/mg) in mouse brain regions after Jugular Vein Injection into hypothalamus; format: ADME, organism-based; conditions: in vivo, iv
Mus musculus [17] = species: Mus musculus; test: Percentage of radioactivity in S3 which is the soluble fraction in mouse brain after Jugular Vein Injection; format: ADME, organism-based; conditions: in vivo, iv; in short: as §2
Mus musculus [18] = species: Mus musculus; test: Percentage of radioactivity in P3 subregion in mouse brain that contains microsomal fraction after Jugular Vein Injection; format: ADME, organism-based; conditions: in vivo, iv; in short: as §2
Mus musculus [19] = species: Mus musculus; test: Distribution of analyte (pmol/mg) in mouse brain regions after Jugular Vein Injection into rest of the brain; format: ADME, organism-based; conditions: in vivo, iv
Mus musculus [20] = species: Mus musculus; test: Percentage of radioactivity in P2 subregion in mouse brain that contains myelin fragments, synaptosomes (pinched-nerve endings), and mitochondria after Jugular Vein Injection; format: ADME, organism-based; conditions: in vivo, iv; in short: as §2
Mus musculus [21] = species: Mus musculus; test: Quantity of anylate in S3 which is the soluble fraction in mouse brain after Jugular Vein Injection; format: functional; in short: as §2
Mus musculus [22] = species: Mus musculus; test: Percentage of total protein recovered in P3 subregion in mouse brain that contains microsomal fraction after Jugular Vein Injection; format: ADME, organism-based; conditions: iv; in short: as §2
Mus musculus [23] = species: Mus musculus; test: Percentage of total protein recovered in P1 subregion in mouse brain that contains nuclei and cell debris, after Jugular Vein Injection; format: ADME, organism-based; conditions: in vivo, iv; in short: as §2
[24] = Concentration in mouse blood 60 min post injection at a dose 240 mocromol/kg; format: ADME, organism-based; conditions: whole blood
In short: (§3)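 Balb/c mice given 240 µmol/kg iv of the test diastereomer (10% DMSO/water vehicle, tail vein). Blood was drawn by cardiac puncture into heparinized syringe at 15, 20, 60 and 90 min. FIAU was added as internal standard, and the sample was extracted by Sep-Pak. AZT and parent were measured by C18 HPLC (water:methanol 7:3, UV 265 nm). Values are the average of two experiments.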

[25] = Concentration in mouse blood 20 min post injection at a dose 240 mocromol/kg; format: ADME, organism-based; conditions: whole blood; in short: as §3
[26] = Concentration in mouse blood 90 min post injection at a dose 240 mocromol/kg; format: ADME; conditions: whole blood; in short: as §3
[27] = Concentration in mouse blood 15 min post injection at a dose 240 mocromol/kg; format: ADME, organism-based; conditions: whole blood; in short: as §3

Compound: CO[C@@H]1N(C2CC(N=[N+]=[N-])C(CO)O2)C(=O)NC(=O)[C@@]1(C)Br (stereo not given in full)
- half-life [1]: 31.1 min
- Ki (Mus musculus [2]): 500 µM
- AUC (Mus musculus [3]): 13500 ng·h/mL
- Partition coefficient [4]: 16.7

Compound: O=c1ccn([C@H]2C[C@H](O)[C@@H](CO)O2)c(=O)[nH]1 [DEOXYURIDINE]
- Ki (Mus musculus [2]): 125 µM

Compound: CO[C@@H]1N(C2CC(N=[N+]=[N-])C(CO)O2)C(=O)NC(=O)[C@@]1(C)I (stereo not given in full)
- half-life [1]: 149 min
- Ki (Mus musculus [2]): 200 µM
- AUC (Mus musculus [3]): 9820 ng·h/mL
- Partition coefficient [4]: 18.8

Compound: CO[C@H]1N(C2CC(N=[N+]=[N-])C(CO)O2)C(=O)NC(=O)[C@@]1(C)Cl (stereo not given in full)
- Ki (Mus musculus [2]): > 1500 µM
- Partition coefficient [4]: 3.3

Compound: CCO[C@H]1N(C2CC(N=[N+]=[N-])C(CO)O2)C(=O)NC(=O)[C@]1(C)Br (stereo not given in full)
- Distribution (Mus musculus [5]): 0.66 pmol/mg
- Distribution (Mus musculus [6]): 5.2%
- Distribution (Mus musculus [7]): 43%
- Distribution (Mus musculus [8]): 0.85 pmol/mg
- Distribution (Mus musculus [9]): 0.62 pmol/mg
- Quantity (Mus musculus [10]): 1.21 pmol/mg
- Distribution (Mus musculus [11]): 0.66 pmol/mg
- Quantity (Mus musculus [12]): 3.96 pmol/mg
- Distribution (Mus musculus [13]): 27.5%
- Quantity (Mus musculus [14]): 1.62 pmol/mg
- Distribution (Mus musculus [15]): 1.1 pmol/mg
- Distribution (Mus musculus [16]): 1.1 pmol/mg
- Distribution (Mus musculus [17]): 84.7%
- Distribution (Mus musculus [18]): 2.4%
- Distribution (Mus musculus [19]): 0.83 pmol/mg
- Distribution (Mus musculus [20]): 7.7%
- Quantity (Mus musculus [21]): 27.8 pmol/mg
- Distribution (Mus musculus [22]): 17.6%
- Distribution (Mus musculus [23]): 11.9%

Compound: CO[C@H]1N(C2CC(N=[N+]=[N-])C(CO)O2)C(=O)NC(=O)[C@]1(C)Cl (stereo not given in full)
- Ki (Mus musculus [2]): 360 µM
- concentration at 1 h [24]: 16300 ng/mL
- concentration at 20 min [25]: 12500 ng/mL
- Partition coefficient [4]: 7.6
- concentration at […] [26]: 1100 ng/mL
- concentration at 0.25 h [27]: 28800 ng/mL

Compound: Cc1cn([C@H]2C[C@H](N=[N+]=[N-])[C@@H](CO)O2)c(=O)[nH]c1=O [ZIDOVUDINE]
- half-life [1]: 23.5 min
- Ki (Mus musculus [2]): 1330 µM
- AUC (Mus musculus [3]): 11800 ng·h/mL
- concentration at 20 min [25]: 2500 ng/mL
- Partition coefficient [4]: 1.3
- concentration at […] [26]: < 1000 ng/mL
- concentration at 0.25 h [27]: 2500 ng/mL

Compound: CO[C@H]1N(C2CC(N=[N+]=[N-])C(CO)O2)C(=O)NC(=O)[C@]1(C)I (stereo not given in full)
- half-life [1]: 33.6 min
- Ki (Mus musculus [2]): 350 µM
- AUC (Mus musculus [3]): 12500 ng·h/mL
- Partition coefficient [4]: 10.6

Compound: CO[C@H]1N(C2CC(N=[N+]=[N-])C(CO)O2)C(=O)NC(=O)[C@]1(C)Br (stereo not given in full)
- Distribution (Mus musculus [5]): 0.71 pmol/mg
- Distribution (Mus musculus [6]): 4.6%
- Distribution (Mus musculus [7]): 53.1%
- Distribution (Mus musculus [8]): 0.88 pmol/mg
- half-life [1]: 41.8 min
- Distribution (Mus musculus [9]): 0.66 pmol/mg
- Quantity (Mus musculus [10]): 0.98 pmol/mg
- Ki (Mus musculus [2]): 450 µM
- AUC (Mus musculus [3]): 6740 ng·h/mL
- Distribution (Mus musculus [11]): 0.72 pmol/mg
- Quantity (Mus musculus [12]): 2.08 pmol/mg
- Distribution (Mus musculus [13]): 24.9%
- Quantity (Mus musculus [14]): 0.65 pmol/mg
- Partition coefficient [4]: 13.2
- Distribution (Mus musculus [15]): 0.71 pmol/mg
- Distribution (Mus musculus [16]): 1.32 pmol/mg
- Distribution (Mus musculus [17]): 88.4%
- Distribution (Mus musculus [18]): 1.4%
- Distribution (Mus musculus [19]): 0.71 pmol/mg
- Distribution (Mus musculus [20]): 5.6%
- Quantity (Mus musculus [21]): 21.8 pmol/mg
- Distribution (Mus musculus [22]): 8.7%
- Distribution (Mus musculus [23]): 13.3%
